# Source: ChEMBL document CHEMBL1122781, “[(Aminomethyl)aryloxy]acetic acid esters. A new class of high-ceiling diuretics. 1. Effects of nitrogen and aromatic nuclear substitution” (J Med Chem, 1984)
# What was measured:
# [1] = test system: Canis familiaris; assay: Diuretic activity was evaluated by measuring amount of Na+ during 0-6 h in urine of normotensive saline loaded dogs at 0.03 mg/kg, po; format: ADME, organism-based, Canis lupus familiaris; set-up: dose 0.03 mg/kg, route oral; conditions: dog, in vivo
# Procedure, shortened: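 Conscious dogs, each given a single oral dose per experiment, with at least two dogs per dose. Urine volume is measured; aliquots are centrifuged and chilled. Heparinized venous blood (4 mL) is drawn at each urine collection. Urine and plasma are analyzed for Na+, K+, Cl−, urate and glucose. Result is mean Na+ excretion in mequiv kg−1 (6 h)−1.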
# [2] = test system: Rattus norvegicus; assay: Diuretic activity was evaluated by measuring amount of K+ during 0-6 hr in urine of normotensive saline loaded rats at 30.0mg/kg, po; format: ADME, organism-based; conditions: in vivo, 30 mg/kg
# Procedure, shortened: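 Male normotensive Sprague–Dawley rats (275–375 g), eight per group. Test compound or vehicle (0.2% methylcellulose in water, 2 mL/kg) is given by mouth, followed at once by a 0.9% saline load equal to 5% of body weight. Rats are housed in metabolism cages without food or water. Urine is collected at 2, 6 and 24 h and assayed for Na+, K+, Cl−, uric acid and osmolality.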
# [3] = Diuretic activity was evaluated by measuring amount of Na+ during 0-6 hr in urine of normotensive […] monkey at 10mg/kg, po; format: ADME, organism-based; conditions: simiiformes, in vivo
# Procedure, shortened: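 Male and female cynomolgus monkeys, fasted 16–18 h with water until dosing, six per dose. Compound or vehicle is given through a nasogastric tube, then a 50 mL/kg water load. No food or water for 6 h in metabolism cages. Urine is collected at 0–1, 1–2, 2–4 and 4–6 h and analyzed for electrolytes, uric acid and glucose.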
smiles,measurement,setting,value
CCOC(=O)COc1ccc(C(=O)c2ccc(O)c(CN)c2)c(Cl)c1Cl.Cl,Diuretic activity,[1],0.5 m equiv kg-1
same,Diuretic activity,[2],3.8 m equiv kg-1
same,Diuretic activity,[3],6.6 m equiv kg-1
